Active and inactive are the calls of the source. No cut-off for these calls is given here.
Columns and labels:
[1] = biological target: T1, Phosphorylase b kinase gamma catalytic chain, liver/testis isoform (Homo sapiens) (UniProt P15735); experiment: Inhibition of PHKg2 in human HeLa cells lysate at 50 uM pre incubated for 15 mins followed by ATP acyl phosphate probe addition and measured after 10 mins by LC-MS/MS analysis relative to control; type: subcellular; conditions: time 25.0 min
T1 sequence (whole entry): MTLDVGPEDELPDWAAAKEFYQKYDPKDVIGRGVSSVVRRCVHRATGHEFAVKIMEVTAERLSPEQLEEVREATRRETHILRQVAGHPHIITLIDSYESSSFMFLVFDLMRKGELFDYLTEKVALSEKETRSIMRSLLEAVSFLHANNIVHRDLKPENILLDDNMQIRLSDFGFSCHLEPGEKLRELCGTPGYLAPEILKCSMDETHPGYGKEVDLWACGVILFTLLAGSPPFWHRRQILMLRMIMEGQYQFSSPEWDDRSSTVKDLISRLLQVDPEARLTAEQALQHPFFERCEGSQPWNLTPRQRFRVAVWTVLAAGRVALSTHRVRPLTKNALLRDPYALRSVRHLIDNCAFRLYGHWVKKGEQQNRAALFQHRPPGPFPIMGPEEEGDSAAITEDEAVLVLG

Ephrin type-A receptor 2 = Ephrin type-A receptor 2 (Homo sapiens, UniProt P29317); experiment: Inhibition of EphA2 in human HeLa cells lysate at 50 uM pre incubated for 15 mins followed by ATP acyl phosphate probe addition and measured after 10 mins by LC-MS/MS analysis relative to control; type: subcellular; conditions: time 25.0 min
[2] = biological target: T2, Ribosomal protein S6 kinase alpha-3 (Homo sapiens, UniProt P51812); experiment: Inhibition of RSK2 in human HeLa cells lysate pre incubated for 15 mins followed by ATP acyl phosphate probe addition and measured after 10 mins by LC-MS/MS analysis; type: subcellular
[3] = biological target: EKC/KEOPS complex subunit TP53RK (Homo sapiens, UniProt Q96S44); experiment: Inhibition of PRPK in human HeLa cells lysate pre incubated for 15 mins followed by ATP acyl phosphate probe addition and measured after 10 mins by LC-MS/MS analysis; type: subcellular
[4] = biological target: Inhibitor of nuclear factor kappa-B kinase subunit alpha (Homo sapiens, UniProt O15111); experiment: Inhibition of IKKA in human HeLa cells lysate pre incubated for 15 mins followed by ATP acyl phosphate probe addition and measured after 10 mins by LC-MS/MS analysis; type: subcellular
[5] = biological target: T3, EKC/KEOPS complex subunit TP53RK (Homo sapiens) (UniProt Q96S44); experiment: Inhibition of PRPK in human HeLa cells lysate at 2 uM pre incubated for 15 mins followed by ADP acyl phosphate probe addition and measured after 10 mins by LC-MS/MS analysis relative to control; type: subcellular; conditions: time 25.0 min
T3 sequence (whole entry): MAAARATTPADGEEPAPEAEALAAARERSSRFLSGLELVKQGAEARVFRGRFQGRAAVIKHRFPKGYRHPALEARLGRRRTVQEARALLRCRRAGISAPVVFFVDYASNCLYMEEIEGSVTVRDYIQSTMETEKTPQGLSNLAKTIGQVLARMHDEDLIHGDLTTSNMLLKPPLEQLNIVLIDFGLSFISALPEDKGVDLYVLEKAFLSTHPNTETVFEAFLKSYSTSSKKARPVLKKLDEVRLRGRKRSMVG

Lewis lung carcinoma = experiment: Antitumor activity against mouse LL2 cells allografted in C57Bl/6 mouse assessed as reduction tumor growth at 50 mg/kg, ip administered for 17 days; type: functional, organism-based; conditions: time 17.0 day
Outline: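 LL/2 cells (1×10^6, in DMEM) were injected s.c. into the right flank of 6-week-old C57Bl/6 mice on day 0. Dosing was 50 mg/kg i.p. twice daily, starting on day 1, 7 or 10 and continuing to day 17; controls received carrier. 6 mice per treated group. Tumors were measured every 2–3 days.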

[6] = Inhibition of MAP3K5/MAP3K6/MAP3K15 in human HeLa cells lysate pre incubated for 15 mins followed by ATP acyl phosphate probe addition and measured after 10 mins by LC-MS/MS analysis; type: subcellular
[7] = biological target: Serine/threonine-protein kinase ULK2 (Homo sapiens) (UniProt Q8IYT8); experiment: Inhibition of ULK2 in human HeLa cells lysate at 2 uM pre incubated for 15 mins followed by ADP acyl phosphate probe addition and measured after 10 mins by LC-MS/MS analysis relative to control; type: subcellular; conditions: time 25.0 min
[8] = biological target: Dual specificity mitogen-activated protein kinase kinase; MEK1/2 (Homo sapiens, UniProt P36507+Q02750); experiment: Inhibition of MAP2K1/MAP2K2in human HeLa cells lysate at 2 uM pre incubated for 15 mins followed by ADP acyl phosphate probe addition and measured after 10 mins by LC-MS/MS analysis relative to control; type: subcellular; conditions: time 25.0 min
[9] = biological target: RAC-alpha serine/threonine-protein kinase (Homo sapiens, UniProt P31749); experiment: Inhibition of AKT1 in human HeLa cells lysate at 50 uM pre incubated for 15 mins followed by ATP acyl phosphate probe addition and measured after 10 mins by LC-MS/MS analysis relative to control; type: subcellular; conditions: time 25.0 min
Outline: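 HeLa cell lysates (5 mg/mL total protein) were preincubated with inhibitor at 0, 0.8, 2, 10 or 50 μM for 15 min. ATP or ADP acylphosphate probe was then added (5 μM final) for 10 min, and reactions were stopped with urea. Up to four fragment ions per kinase probe-peptide were quantified by targeted MS. % inhibition was taken relative to untreated lysate. Run in duplicate.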

[10] = biological target: Serine/threonine-protein kinase Chk1 (Homo sapiens, UniProt O14757); experiment: Inhibition of CHK1 in human HeLa cells lysate pre incubated for 15 mins followed by ATP acyl phosphate probe addition and measured after 10 mins by LC-MS/MS analysis; type: subcellular
[11] = biological target: T2, Ribosomal protein S6 kinase alpha-3; experiment: Inhibition of RSK2 domain 1 in human HeLa cells lysate pre incubated for 15 mins followed by ADP acyl phosphate probe addition and measured after 10 mins by LC-MS/MS analysis; type: subcellular
[12] = biological target: T4, Serine/threonine-protein kinase Sgk3 (Homo sapiens) (UniProt Q96BR1); experiment: Inhibition of SGK3 in human HeLa cells lysate at 2 uM pre incubated for 15 mins followed by ATP acyl phosphate probe addition and measured after 10 mins by LC-MS/MS analysis relative to control; type: subcellular; conditions: time 25.0 min
T4 sequence (whole entry): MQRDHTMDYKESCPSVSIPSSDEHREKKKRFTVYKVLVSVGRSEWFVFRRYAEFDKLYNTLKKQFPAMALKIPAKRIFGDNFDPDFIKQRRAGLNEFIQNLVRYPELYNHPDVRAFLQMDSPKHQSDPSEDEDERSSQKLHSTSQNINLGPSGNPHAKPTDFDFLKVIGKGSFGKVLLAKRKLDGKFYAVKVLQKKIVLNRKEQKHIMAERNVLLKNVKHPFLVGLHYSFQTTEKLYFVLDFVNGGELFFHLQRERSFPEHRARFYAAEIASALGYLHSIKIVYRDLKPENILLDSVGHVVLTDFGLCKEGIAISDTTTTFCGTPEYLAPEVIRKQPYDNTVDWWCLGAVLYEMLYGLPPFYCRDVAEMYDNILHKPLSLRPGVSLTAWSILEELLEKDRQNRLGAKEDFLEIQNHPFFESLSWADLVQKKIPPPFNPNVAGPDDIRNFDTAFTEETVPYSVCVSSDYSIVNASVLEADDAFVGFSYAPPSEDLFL

T2 sequence (P51812 whole entry): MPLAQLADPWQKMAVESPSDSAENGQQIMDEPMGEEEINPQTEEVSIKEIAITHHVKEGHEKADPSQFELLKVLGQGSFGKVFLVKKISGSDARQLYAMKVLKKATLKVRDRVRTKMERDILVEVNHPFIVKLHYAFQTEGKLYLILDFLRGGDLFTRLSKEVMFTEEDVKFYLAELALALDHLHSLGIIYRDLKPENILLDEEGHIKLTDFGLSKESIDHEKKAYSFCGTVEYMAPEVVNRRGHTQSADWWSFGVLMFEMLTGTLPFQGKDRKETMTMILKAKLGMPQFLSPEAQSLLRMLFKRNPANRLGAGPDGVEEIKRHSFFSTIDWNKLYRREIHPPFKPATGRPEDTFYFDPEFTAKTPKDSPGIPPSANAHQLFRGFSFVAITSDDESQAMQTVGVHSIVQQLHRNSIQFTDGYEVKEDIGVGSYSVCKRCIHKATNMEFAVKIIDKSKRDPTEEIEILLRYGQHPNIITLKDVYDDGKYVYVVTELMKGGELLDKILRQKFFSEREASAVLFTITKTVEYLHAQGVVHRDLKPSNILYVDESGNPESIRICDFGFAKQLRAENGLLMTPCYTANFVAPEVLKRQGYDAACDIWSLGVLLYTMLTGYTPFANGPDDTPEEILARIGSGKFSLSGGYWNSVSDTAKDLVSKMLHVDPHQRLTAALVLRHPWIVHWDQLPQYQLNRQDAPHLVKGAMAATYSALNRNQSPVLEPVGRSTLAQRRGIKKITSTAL
Sequence of Serine/threonine-protein kinase ULK2 (Homo sapiens) (Q8IYT8 whole entry): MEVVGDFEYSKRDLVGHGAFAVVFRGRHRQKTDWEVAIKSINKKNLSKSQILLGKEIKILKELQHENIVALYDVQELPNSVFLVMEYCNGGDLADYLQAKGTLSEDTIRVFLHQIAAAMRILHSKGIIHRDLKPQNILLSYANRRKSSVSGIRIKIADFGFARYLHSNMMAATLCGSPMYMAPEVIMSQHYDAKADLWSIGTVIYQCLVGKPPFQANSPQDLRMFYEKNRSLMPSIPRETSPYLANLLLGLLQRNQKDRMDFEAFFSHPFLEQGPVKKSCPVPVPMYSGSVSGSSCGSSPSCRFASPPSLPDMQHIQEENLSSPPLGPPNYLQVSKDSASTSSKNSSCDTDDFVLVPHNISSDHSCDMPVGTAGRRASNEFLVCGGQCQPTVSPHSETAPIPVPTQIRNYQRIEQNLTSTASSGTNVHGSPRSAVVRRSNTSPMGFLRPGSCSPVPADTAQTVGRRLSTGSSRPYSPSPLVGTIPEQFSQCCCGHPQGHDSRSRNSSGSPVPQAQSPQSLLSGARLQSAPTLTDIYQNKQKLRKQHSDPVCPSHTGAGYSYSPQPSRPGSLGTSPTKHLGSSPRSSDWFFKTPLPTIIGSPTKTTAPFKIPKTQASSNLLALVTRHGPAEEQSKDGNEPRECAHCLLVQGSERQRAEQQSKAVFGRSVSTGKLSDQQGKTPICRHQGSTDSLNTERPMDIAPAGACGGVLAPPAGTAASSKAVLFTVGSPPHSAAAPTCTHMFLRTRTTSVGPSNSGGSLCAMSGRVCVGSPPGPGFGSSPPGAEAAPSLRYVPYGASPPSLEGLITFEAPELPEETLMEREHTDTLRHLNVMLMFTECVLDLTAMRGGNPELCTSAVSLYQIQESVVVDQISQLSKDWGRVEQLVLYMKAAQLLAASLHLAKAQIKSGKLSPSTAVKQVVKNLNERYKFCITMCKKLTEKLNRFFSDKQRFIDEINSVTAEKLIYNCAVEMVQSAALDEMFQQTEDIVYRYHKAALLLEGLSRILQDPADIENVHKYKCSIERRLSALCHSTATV
Sequence of Serine/threonine-protein kinase Chk1 (O14757 whole entry, the tested form may be a part): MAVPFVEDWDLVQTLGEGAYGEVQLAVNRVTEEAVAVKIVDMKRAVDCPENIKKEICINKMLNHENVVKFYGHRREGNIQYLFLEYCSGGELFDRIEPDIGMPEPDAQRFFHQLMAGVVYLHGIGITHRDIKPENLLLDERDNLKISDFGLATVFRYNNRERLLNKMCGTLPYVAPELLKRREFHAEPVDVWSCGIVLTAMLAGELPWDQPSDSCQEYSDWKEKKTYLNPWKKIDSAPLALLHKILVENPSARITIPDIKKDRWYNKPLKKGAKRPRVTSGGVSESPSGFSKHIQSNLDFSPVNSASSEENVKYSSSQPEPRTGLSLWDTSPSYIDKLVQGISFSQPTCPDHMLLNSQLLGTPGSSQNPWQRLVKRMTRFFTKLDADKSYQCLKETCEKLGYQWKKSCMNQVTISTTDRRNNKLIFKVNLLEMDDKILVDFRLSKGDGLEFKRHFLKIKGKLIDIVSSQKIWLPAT
Sequence of Dual specificity mitogen-activated protein kinase kinase; MEK1/2 (P36507 whole entry, looked up): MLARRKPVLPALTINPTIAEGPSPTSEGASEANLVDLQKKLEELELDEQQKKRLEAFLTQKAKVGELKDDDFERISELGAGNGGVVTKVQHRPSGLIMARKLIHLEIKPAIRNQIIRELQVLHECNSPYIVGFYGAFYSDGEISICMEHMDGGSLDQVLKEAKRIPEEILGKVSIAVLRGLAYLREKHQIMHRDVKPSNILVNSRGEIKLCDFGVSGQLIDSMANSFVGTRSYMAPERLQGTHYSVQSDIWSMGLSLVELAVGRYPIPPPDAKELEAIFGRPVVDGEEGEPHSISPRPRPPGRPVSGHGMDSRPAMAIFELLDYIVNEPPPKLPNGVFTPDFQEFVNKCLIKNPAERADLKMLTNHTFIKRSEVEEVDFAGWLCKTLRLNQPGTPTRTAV
Sequence of Dual specificity mitogen-activated protein kinase kinase; MEK1/2 (Q02750 whole entry, looked up): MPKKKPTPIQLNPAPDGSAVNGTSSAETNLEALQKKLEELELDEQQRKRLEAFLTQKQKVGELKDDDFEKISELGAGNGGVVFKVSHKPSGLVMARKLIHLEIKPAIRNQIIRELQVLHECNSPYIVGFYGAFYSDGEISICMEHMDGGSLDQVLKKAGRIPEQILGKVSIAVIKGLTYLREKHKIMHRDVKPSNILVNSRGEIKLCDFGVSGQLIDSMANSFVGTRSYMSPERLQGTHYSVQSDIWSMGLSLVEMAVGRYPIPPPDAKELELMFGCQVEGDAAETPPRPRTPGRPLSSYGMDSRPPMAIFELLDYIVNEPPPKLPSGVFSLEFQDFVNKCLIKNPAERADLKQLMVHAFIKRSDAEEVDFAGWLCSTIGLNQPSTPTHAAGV
Sequence of Inhibitor of nuclear factor kappa-B kinase subunit alpha (O15111 whole entry): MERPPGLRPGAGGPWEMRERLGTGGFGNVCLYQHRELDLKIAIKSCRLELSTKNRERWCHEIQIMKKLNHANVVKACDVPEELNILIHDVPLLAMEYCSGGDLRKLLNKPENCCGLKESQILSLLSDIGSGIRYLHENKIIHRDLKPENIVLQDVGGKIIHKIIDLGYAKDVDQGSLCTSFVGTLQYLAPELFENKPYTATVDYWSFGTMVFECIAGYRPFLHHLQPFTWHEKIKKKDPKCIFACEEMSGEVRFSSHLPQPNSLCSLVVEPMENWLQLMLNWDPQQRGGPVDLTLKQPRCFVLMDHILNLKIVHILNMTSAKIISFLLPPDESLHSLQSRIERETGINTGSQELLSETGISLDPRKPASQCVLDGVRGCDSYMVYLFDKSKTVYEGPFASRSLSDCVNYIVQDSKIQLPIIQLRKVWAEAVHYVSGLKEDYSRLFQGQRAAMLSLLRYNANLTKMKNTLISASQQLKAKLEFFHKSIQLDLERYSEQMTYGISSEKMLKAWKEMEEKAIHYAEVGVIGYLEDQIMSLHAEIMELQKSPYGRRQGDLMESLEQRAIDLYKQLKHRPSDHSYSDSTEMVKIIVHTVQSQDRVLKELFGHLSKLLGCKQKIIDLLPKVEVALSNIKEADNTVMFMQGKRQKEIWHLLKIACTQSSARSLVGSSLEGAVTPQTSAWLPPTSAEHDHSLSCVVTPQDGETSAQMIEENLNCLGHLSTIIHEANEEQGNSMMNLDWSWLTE
Sequence of Ephrin type-A receptor 2 (P29317 whole entry): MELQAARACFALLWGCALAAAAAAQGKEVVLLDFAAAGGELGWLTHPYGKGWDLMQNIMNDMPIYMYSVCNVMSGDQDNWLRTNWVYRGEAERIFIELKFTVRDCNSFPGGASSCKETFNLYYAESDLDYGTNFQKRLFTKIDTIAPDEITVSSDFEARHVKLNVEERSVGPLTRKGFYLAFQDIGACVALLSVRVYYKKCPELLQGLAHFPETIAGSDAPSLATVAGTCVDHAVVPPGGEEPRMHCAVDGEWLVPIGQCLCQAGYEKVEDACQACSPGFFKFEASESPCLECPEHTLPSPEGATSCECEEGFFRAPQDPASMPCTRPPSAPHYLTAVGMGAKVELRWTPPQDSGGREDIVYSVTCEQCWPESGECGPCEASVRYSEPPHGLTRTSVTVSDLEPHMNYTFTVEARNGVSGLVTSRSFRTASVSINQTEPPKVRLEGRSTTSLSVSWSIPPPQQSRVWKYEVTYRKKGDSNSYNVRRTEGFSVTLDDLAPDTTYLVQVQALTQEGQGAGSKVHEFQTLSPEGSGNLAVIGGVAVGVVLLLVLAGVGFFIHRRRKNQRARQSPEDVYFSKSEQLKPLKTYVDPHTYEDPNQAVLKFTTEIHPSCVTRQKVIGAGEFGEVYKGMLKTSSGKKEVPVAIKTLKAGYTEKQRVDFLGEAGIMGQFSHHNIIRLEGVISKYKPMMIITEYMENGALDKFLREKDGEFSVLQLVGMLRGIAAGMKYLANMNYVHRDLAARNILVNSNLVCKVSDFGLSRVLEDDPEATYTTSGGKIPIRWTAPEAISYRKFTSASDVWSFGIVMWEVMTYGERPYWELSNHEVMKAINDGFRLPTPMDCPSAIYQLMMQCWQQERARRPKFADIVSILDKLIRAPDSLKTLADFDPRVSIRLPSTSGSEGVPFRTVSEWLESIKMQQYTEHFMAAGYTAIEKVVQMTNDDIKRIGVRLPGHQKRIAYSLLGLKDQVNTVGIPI

SMILES: CCOc1cc(N2CCC(O)CC2)ccc1Nc1ncc2c(n1)N(C)c1ccccc1C(=O)N2C
- inhibition [1]: 8.5%
- inhibition (Ephrin type-A receptor 2): -7.8%
- IC50 [2]: > 50 µM
- IC50 [3]: > 50 µM
- IC50 [4]: > 50 µM
- inhibition [5]: 23.1%
- Activity (Lewis lung carcinoma): Active
- IC50 [6]: > 50 µM
- inhibition [7]: 7.3%
- inhibition [8]: 0.6%
- inhibition [9]: 15.4%
- IC50 [10]: > 50 µM
- IC50 [11]: > 50 µM
- inhibition [12]: 15.9%

— ChEMBL document CHEMBL5661979, “Pharmacological inhibition of BMK1 suppresses tumor growth through promyelocytic leukemia protein” (Cancer Cell, 2010)
